Measurements reported in ChEMBL document CHEMBL1150220, “Additional cytotoxic polyacetylenes from the marine sponge Petrosia species” (2001).
Converted amounts (≈) assume the structure as drawn.

System: Simian virus 40
Assay: Inhibition of SV40 DNA replication assessed as [alpha32P]dATP formation at 500 uM after 90 mins by agarose gel electrophoresis
Assay type: functional
Conditions: Betapolyomavirus macacae, 1.5 h
Method in brief: (§1)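 Cell-free SV40 DNA replication in Tris creatine phosphate buffer (pH 7.7) with creatine kinase, 7 mM MgCl2, 0.5 mM DTT, 4 mM ATP, 200 µM UTP/GTP/CTP, 100 µM dATP/dGTP/dCTP, SV40 T-Ag, origin-containing pUC DNA and replication proteins. The [α-32P]dATP variant ran 90 min at 37 °C, was stopped with EDTA/SDS/tRNA, and DNA was resolved on 1.0% agarose (12-14 h, 2 V/cm) and autoradiographed.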

Structure (SMILES) | inhibition at 500 µM [%]
C#C/C=C\CCCCCCCCCCCCC/C=C\CCCC/C=C\CCCCC#C[C@@H](O)C#CCCCCCC/C=C/[C@H](O)C#C [NOR-3S,14S-PETROCORTYNE A] | 70
C#CCCCCCCCCCCCCCCCC/C=C\CCCC/C=C\CC/C=C/C#C[C@@H](O)C#CCCCCCC/C=C/[C@H](O)C#C [PETROTETRAYNDIOL E] | 100
C#C/C=C\CCCCCCCCCCCCCC/C=C\CCCC/C=C\CCCC/C=C\[C@@H](O)C#CCCCCCC/C=C/[C@H](O)C#C [PETROTRIYNDIOL A] | 100
C#C/C=C\CCCCCCCCCCCCCC/C=C\CCCC/C=C\CCCCC#CC(=O)C#CCCCCCC/C=C/[C@H](O)C#C [PETROTETRAYNOL A] | 100
C#CCCCCCCCCCCCCCCCC/C=C\CCCC/C=C\CCCCC#C[C@@H](O)C#CCCCCCC/C=C/[C@H](O)C#C | 100
C#C/C=C\CCCCCCCCCCCCCCC/C=C\CCCC/C=C\CCCCC#C[C@@H](O)C#CCCCCCC/C=C/[C@H](O)C#C | 100

System: SK-MEL-2
Assay: Cytotoxicity against human SK-MEL-2 cells
Assay type: functional
Conditions: read-out: ED50 (the source's name)

Structure (SMILES) | EC50 [µg/mL]
C#C/C=C\CCCCCCCCCCCCC/C=C\CCCC/C=C\CCCCC#C[C@@H](O)C#CCCCCCC/C=C/[C@H](O)C#C [NOR-3S,14S-PETROCORTYNE A] | 3.8 (≈ 5.93 µM)
C#CCCCCCCCCCCCCCCCC/C=C\CCCC/C=C\CC/C=C/C#C[C@@H](O)C#CCCCCCC/C=C/[C@H](O)C#C [PETROTETRAYNDIOL E] | 1.1 (≈ 1.68 µM)
C#C/C=C\CCCCCCCCCCCCCC/C=C\CCCC/C=C\CCCC/C=C\[C@@H](O)C#CCCCCCC/C=C/[C@H](O)C#C [PETROTRIYNDIOL A] | 0.6 (≈ 0.913 µM)
C#C/C=C\CCCCCCCCCCCCCC/C=C\CCCC/C=C\CCCCC#CC(=O)C#CCCCCCC/C=C/[C@H](O)C#C [PETROTETRAYNOL A] | 5.2 (≈ 7.96 µM)
C#CCCCCCCCCCCCCCCCC/C=C\CCCC/C=C\CCCCC#C[C@@H](O)C#CCCCCCC/C=C/[C@H](O)C#C | 1.5 (≈ 2.28 µM)
C#C/C=C\CCCCCCCCCCCCCCC/C=C\CCCC/C=C\CCCCC#C[C@@H](O)C#CCCCCCC/C=C/[C@H](O)C#C | 0.8 (≈ 1.2 µM)

System: HCT-15
Assay: Cytotoxicity against human HCT15 cells
Assay type: functional
Conditions: read-out: ED50 (the source's name)

Structure (SMILES) | EC50 [µg/mL]
C#C/C=C\CCCCCCCCCCCCC/C=C\CCCC/C=C\CCCCC#C[C@@H](O)C#CCCCCCC/C=C/[C@H](O)C#C [NOR-3S,14S-PETROCORTYNE A] | 3.5 (≈ 5.46 µM)
C#CCCCCCCCCCCCCCCCC/C=C\CCCC/C=C\CC/C=C/C#C[C@@H](O)C#CCCCCCC/C=C/[C@H](O)C#C [PETROTETRAYNDIOL E] | 1.8 (≈ 2.75 µM)
C#C/C=C\CCCCCCCCCCCCCC/C=C\CCCC/C=C\CCCC/C=C\[C@@H](O)C#CCCCCCC/C=C/[C@H](O)C#C [PETROTRIYNDIOL A] | 0.8 (≈ 1.22 µM)
C#C/C=C\CCCCCCCCCCCCCC/C=C\CCCC/C=C\CCCCC#CC(=O)C#CCCCCCC/C=C/[C@H](O)C#C [PETROTETRAYNOL A] | > 30
C#CCCCCCCCCCCCCCCCC/C=C\CCCC/C=C\CCCCC#C[C@@H](O)C#CCCCCCC/C=C/[C@H](O)C#C | 2.5 (≈ 3.8 µM)
C#C/C=C\CCCCCCCCCCCCCCC/C=C\CCCC/C=C\CCCCC#C[C@@H](O)C#CCCCCCC/C=C/[C@H](O)C#C | 1.7 (≈ 2.54 µM)

System: Simian virus 40
Assay: Inhibition of SV40 DNA replication assessed as [alpha32P]dATP formation at 250 uM after 90 mins by agarose gel electrophoresis
Assay type: functional
Conditions: Betapolyomavirus macacae, 1.5 h
Method in brief: as §1

Structure (SMILES) | inhibition at 250 µM [%]
C#C/C=C\CCCCCCCCCCCCC/C=C\CCCC/C=C\CCCCC#C[C@@H](O)C#CCCCCCC/C=C/[C@H](O)C#C [NOR-3S,14S-PETROCORTYNE A] | 47
C#CCCCCCCCCCCCCCCCC/C=C\CCCC/C=C\CC/C=C/C#C[C@@H](O)C#CCCCCCC/C=C/[C@H](O)C#C [PETROTETRAYNDIOL E] | 83
C#C/C=C\CCCCCCCCCCCCCC/C=C\CCCC/C=C\CCCC/C=C\[C@@H](O)C#CCCCCCC/C=C/[C@H](O)C#C [PETROTRIYNDIOL A] | 90
C#C/C=C\CCCCCCCCCCCCCC/C=C\CCCC/C=C\CCCCC#CC(=O)C#CCCCCCC/C=C/[C@H](O)C#C [PETROTETRAYNOL A] | 100
C#CCCCCCCCCCCCCCCCC/C=C\CCCC/C=C\CCCCC#C[C@@H](O)C#CCCCCCC/C=C/[C@H](O)C#C | 70
C#C/C=C\CCCCCCCCCCCCCCC/C=C\CCCC/C=C\CCCCC#C[C@@H](O)C#CCCCCCC/C=C/[C@H](O)C#C | 86

System: XF498
Assay: Cytotoxicity against human XF498 cells
Assay type: functional
Conditions: read-out: ED50 (the source's name)

Structure (SMILES) | EC50 [µg/mL]
C#C/C=C\CCCCCCCCCCCCC/C=C\CCCC/C=C\CCCCC#C[C@@H](O)C#CCCCCCC/C=C/[C@H](O)C#C [NOR-3S,14S-PETROCORTYNE A] | 6.1 (≈ 9.52 µM)
C#CCCCCCCCCCCCCCCCC/C=C\CCCC/C=C\CC/C=C/C#C[C@@H](O)C#CCCCCCC/C=C/[C@H](O)C#C [PETROTETRAYNDIOL E] | 3.4 (≈ 5.19 µM)
C#C/C=C\CCCCCCCCCCCCCC/C=C\CCCC/C=C\CCCC/C=C\[C@@H](O)C#CCCCCCC/C=C/[C@H](O)C#C [PETROTRIYNDIOL A] | 1.3 (≈ 1.98 µM)
C#C/C=C\CCCCCCCCCCCCCC/C=C\CCCC/C=C\CCCCC#CC(=O)C#CCCCCCC/C=C/[C@H](O)C#C [PETROTETRAYNOL A] | > 30
C#CCCCCCCCCCCCCCCCC/C=C\CCCC/C=C\CCCCC#C[C@@H](O)C#CCCCCCC/C=C/[C@H](O)C#C | 5.8 (≈ 8.83 µM)
C#C/C=C\CCCCCCCCCCCCCCC/C=C\CCCC/C=C\CCCCC#C[C@@H](O)C#CCCCCCC/C=C/[C@H](O)C#C | 2.5 (≈ 3.74 µM)

System: A549
Assay: Cytotoxicity against human A549 cells
Assay type: functional
Conditions: read-out: ED50 (the source's name)

Structure (SMILES) | EC50 [µg/mL]
C#C/C=C\CCCCCCCCCCCCC/C=C\CCCC/C=C\CCCCC#C[C@@H](O)C#CCCCCCC/C=C/[C@H](O)C#C [NOR-3S,14S-PETROCORTYNE A] | 7.3 (≈ 11.4 µM)
C#CCCCCCCCCCCCCCCCC/C=C\CCCC/C=C\CC/C=C/C#C[C@@H](O)C#CCCCCCC/C=C/[C@H](O)C#C [PETROTETRAYNDIOL E] | 24.5 (≈ 37.4 µM)
C#C/C=C\CCCCCCCCCCCCCC/C=C\CCCC/C=C\CCCC/C=C\[C@@H](O)C#CCCCCCC/C=C/[C@H](O)C#C [PETROTRIYNDIOL A] | 1.8 (≈ 2.74 µM)
C#C/C=C\CCCCCCCCCCCCCC/C=C\CCCC/C=C\CCCCC#CC(=O)C#CCCCCCC/C=C/[C@H](O)C#C [PETROTETRAYNOL A] | > 30
C#CCCCCCCCCCCCCCCCC/C=C\CCCC/C=C\CCCCC#C[C@@H](O)C#CCCCCCC/C=C/[C@H](O)C#C | > 10
C#C/C=C\CCCCCCCCCCCCCCC/C=C\CCCC/C=C\CCCCC#C[C@@H](O)C#CCCCCCC/C=C/[C@H](O)C#C | 11.3 (≈ 16.9 µM)

System: Simian virus 40
Assay: Inhibition of SV40 DNA replication assessed as [alpha32P]dATP formation at 125 uM after 90 mins by agarose gel electrophoresis
Assay type: functional
Conditions: Betapolyomavirus macacae, 1.5 h
Method in brief: as §1

Structure (SMILES) | inhibition at 125 µM [%]
C#C/C=C\CCCCCCCCCCCCC/C=C\CCCC/C=C\CCCCC#C[C@@H](O)C#CCCCCCC/C=C/[C@H](O)C#C [NOR-3S,14S-PETROCORTYNE A] | 12
C#CCCCCCCCCCCCCCCCC/C=C\CCCC/C=C\CC/C=C/C#C[C@@H](O)C#CCCCCCC/C=C/[C@H](O)C#C [PETROTETRAYNDIOL E] | 62
C#C/C=C\CCCCCCCCCCCCCC/C=C\CCCC/C=C\CCCC/C=C\[C@@H](O)C#CCCCCCC/C=C/[C@H](O)C#C [PETROTRIYNDIOL A] | 62
C#C/C=C\CCCCCCCCCCCCCC/C=C\CCCC/C=C\CCCCC#CC(=O)C#CCCCCCC/C=C/[C@H](O)C#C [PETROTETRAYNOL A] | 76
C#CCCCCCCCCCCCCCCCC/C=C\CCCC/C=C\CCCCC#C[C@@H](O)C#CCCCCCC/C=C/[C@H](O)C#C | 40
C#C/C=C\CCCCCCCCCCCCCCC/C=C\CCCC/C=C\CCCCC#C[C@@H](O)C#CCCCCCC/C=C/[C@H](O)C#C | 59

System: SK-OV-3
Assay: Cytotoxicity against human SKOV3 cells
Assay type: functional
Conditions: read-out: ED50 (the source's name)

Structure (SMILES) | EC50 [µg/mL]
C#C/C=C\CCCCCCCCCCCCC/C=C\CCCC/C=C\CCCCC#C[C@@H](O)C#CCCCCCC/C=C/[C@H](O)C#C [NOR-3S,14S-PETROCORTYNE A] | 4.4 (≈ 6.86 µM)
C#CCCCCCCCCCCCCCCCC/C=C\CCCC/C=C\CC/C=C/C#C[C@@H](O)C#CCCCCCC/C=C/[C@H](O)C#C [PETROTETRAYNDIOL E] | 1.7 (≈ 2.6 µM)
C#C/C=C\CCCCCCCCCCCCCC/C=C\CCCC/C=C\CCCC/C=C\[C@@H](O)C#CCCCCCC/C=C/[C@H](O)C#C [PETROTRIYNDIOL A] | 0.8 (≈ 1.22 µM)
C#C/C=C\CCCCCCCCCCCCCC/C=C\CCCC/C=C\CCCCC#CC(=O)C#CCCCCCC/C=C/[C@H](O)C#C [PETROTETRAYNOL A] | 4.6 (≈ 7.04 µM)
C#CCCCCCCCCCCCCCCCC/C=C\CCCC/C=C\CCCCC#C[C@@H](O)C#CCCCCCC/C=C/[C@H](O)C#C | 1.5 (≈ 2.28 µM)
C#C/C=C\CCCCCCCCCCCCCCC/C=C\CCCC/C=C\CCCCC#C[C@@H](O)C#CCCCCCC/C=C/[C@H](O)C#C | 2.2 (≈ 3.29 µM)
